Laboratory results: ChEMBL document CHEMBL4266020, “Design, Synthesis, and Antifibrosis Activity in Liver of Nonsecosteroidal Vitamin D Receptor Agonists with Phenyl-pyrrolyl Pentane Skeleton” (J Med Chem, 2018)
Values belong to the compound of their own block, whether it stands above or below them. The source made the active and inactive calls. The rule behind the calls is not given here.

Assays:
[1] = system: Mus musculus; assay: Antifibrotic activity in C57BL/6J mouse model of CCl4-induced liver fibrosis assessed as reduction in hydroxyproline levels in liver at 20 ug/kg, po administered 5 times a week via gavage measured at 72 hrs post final CCl4 injection; assay type: functional, organism-based
Outline: (§1)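 Same CCl4 mouse model (n=5; 0.5 mL/kg IP in corn oil, 3×/week for 4 weeks; 20 µg/kg oral gavage 5×/week from day 20; sacrifice 72 h after last CCl4). Livers fixed in 4% paraformaldehyde for 24 h, paraffin-embedded, and cut into 5 µm sections. Sections stained with H&E (×100) or Masson's trichrome (×200). Hydroxyproline measured by kit.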

[2] = system: Mus musculus; assay: Hepatoprotective activity against CCL4-induced liver damage in C57BL/6J mouse assessed as reduction in serum AST levels at 20 ug/kg, po administered 5 times a week via gavage measured at 72 hrs post final CCl4 injection; assay type: functional, organism-based
Outline: (§2)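 Same CCl4 mouse model (n=5; 0.5 mL/kg IP, 3×/week for 4 weeks; 20 µg/kg gavage 5×/week from day 20; sacrifice 72 h after last CCl4). Serum obtained by centrifugation at 3000 rpm for 15 min at 4°C. ALT, AST, TBA and calcium measured with commercial kits. Mean ± SD.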

[3] = system: Mus musculus; assay: Hepatoprotective activity against CCL4-induced liver damage in C57BL/6J mouse assessed as reduction in serum ALT levels at 20 ug/kg, po administered 5 times a week via gavage measured at 72 hrs post final CCl4 injection; assay type: functional, organism-based; outline: as §2
[4] = system: Mus musculus; assay: Hepatoprotective activity against CCL4-induced liver damage in C57BL/6J mouse assessed as reduction in serum TBA levels at 20 ug/kg, po administered 5 times a week via gavage measured at 72 hrs post final CCl4 injection; assay type: functional, organism-based; outline: as §2
[5] = Oral bioavailability in Sprague-Dawley rat at 20 mg/kg by HPLC analysis; assay type: ADME, organism-based; details: in vivo
[6] = Half life in Sprague-Dawley rat at 20 mg/kg, po by HPLC analysis; assay type: ADME, organism-based; details: in vivo
[7] = target: T1, Vitamin D3 receptor (Homo sapiens) (UniProt P11473); assay: Binding affinity to VDR ligand binding domain (unknown origin) at 100 nM by fluorescence polarization assay relative to 1,25(OH)2D3
T1 sequence (whole entry): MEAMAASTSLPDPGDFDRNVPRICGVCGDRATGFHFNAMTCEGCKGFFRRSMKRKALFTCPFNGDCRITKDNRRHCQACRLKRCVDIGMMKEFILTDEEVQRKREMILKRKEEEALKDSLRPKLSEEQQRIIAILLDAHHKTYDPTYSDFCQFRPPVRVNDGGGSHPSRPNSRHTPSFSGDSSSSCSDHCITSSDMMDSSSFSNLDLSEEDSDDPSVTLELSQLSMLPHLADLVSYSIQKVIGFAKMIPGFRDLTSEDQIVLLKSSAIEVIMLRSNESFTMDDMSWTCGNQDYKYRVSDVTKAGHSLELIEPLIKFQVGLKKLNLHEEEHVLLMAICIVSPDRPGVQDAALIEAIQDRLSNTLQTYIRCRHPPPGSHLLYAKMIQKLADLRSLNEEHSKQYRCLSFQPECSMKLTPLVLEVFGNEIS

[8] = target: T1, Vitamin D3 receptor (Homo sapiens); assay: Agonist activity at VDR in human LX2 cells assessed as inhibition of TGFbeta1-induced collagen-1 synthesis at 100 nM after 24 hrs by ELISA relative to 1,25(OH)2D3
[9] = target: T1, Vitamin D3 receptor (Homo sapiens); assay: Transactivation of VDR (unknown origin) expressed in HEK293 cells co-transfected with human RXRalpha after 24 hrs by dual luciferase reporter gene assay; assay type: cell-based
Outline: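 HEK293 cells at 85-90% confluence transfected per well with 140 ng TK-SPP×3-Luc reporter, 20 ng pCMX-Renilla, 30 ng pENTER-CMV-hRXRα and 100 ng pCMX-VDR. Compounds added 8 h after transfection. Dual-luciferase assay run 24 h later, firefly normalized to Renilla, three experiments.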

[10] = target: T1, Vitamin D3 receptor (Homo sapiens); assay: Transactivation of VDR in human LX2 cells assessed as inhibition of TGFbeta1-induced ACTA2 mRNA expression at 100 nM after 24 hrs by Q-PCR analysis; assay type: cell-based
Outline: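 LX-2 cells cultured with 100 nM compound for 24 h. ACTA2 mRNA measured by SYBR Green Q-PCR, normalized to U36B4 (human internal control).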

[11] = target: T1, Vitamin D3 receptor (Homo sapiens); assay: Transactivation of VDR in human LX2 cells assessed as inhibition of TGFbeta1-induced alpha-SMA protein levels at 100 nM after 24 hrs by Western blot analysis; assay type: cell-based
Outline: (§3)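 LX-2 cells cultured 24 h with 100 nM compound in TGFβ1-treated cells. Proteins separated on 10% SDS-PAGE, transferred to PVDF, and α-SMA or collagen I bands detected by infrared scanning.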

[12] = target: T1, Vitamin D3 receptor (Homo sapiens); assay: Transactivation of VDR in human LX2 cells assessed as inhibition of TGFbeta1-induced collagen 1 protein levels at 100 nM after 24 hrs by Western blot analysis; assay type: cell-based; outline: as §3
[13] = system: Mus musculus; assay: Antifibrotic activity in C57BL/6J mouse model of CCl4-induced liver fibrosis assessed as decrease in alpha-SMA expression in liver at 20 ug/kg, po administered 5 times a week via gavage measured at 72 hrs post final CCl4 injection by Q-PCR analysis; assay type: functional, organism-based
[14] = system: Mus musculus; assay: Antifibrotic activity in C57BL/6J mouse model of CCl4-induced liver fibrosis assessed as decrease in alpha-SMA expression in liver at 20 ug/kg, po administered 5 times a week via gavage measured at 72 hrs post final CCl4 injection by IHC-staining based assay; assay type: functional, organism-based
[15] = system: Mus musculus; assay: Antifibrotic activity in C57BL/6J mouse model of CCl4-induced liver fibrosis assessed as increase in CYP24A1 expression in liver at 20 ug/kg, po administered 5 times a week via gavage measured at 72 hrs post final CCl4 injection by Q-PCR analysis; assay type: functional, organism-based
[16] = system: Mus musculus; assay: Antifibrotic activity in C57BL/6J mouse model of CCl4-induced liver fibrosis assessed as reduction in collagen accumulation in liver at 20 ug/kg, po administered 5 times a week via gavage measured at 72 hrs post final CCl4 injection by hematoxylin-eosin staining based assay; assay type: functional, organism-based; outline: as §1
[17] = system: Mus musculus; assay: Antifibrotic activity in C57BL6/J mouse model of CCl4-induced liver fibrosis assessed as reduction in collagen accumulation in liver at 20 ug/kg, po administered 5 times a week via gavage measured at 72 hrs post final CCl4 injection by Masson's trichrome-staining based assay; assay type: functional, organism-based; details: C57BL/6J; outline: as §1
[18] = system: Mus musculus; assay: Antifibrotic activity in C57BL/6J mouse model of CCl4-induced liver fibrosis assessed as reduction in COL1A1 mRNA expression in liver at 20 ug/kg, po administered 5 times a week via gavage measured at 72 hrs post final CCl4 injection by Q-PCR analysis; assay type: functional, organism-based
[19] = system: Mus musculus; assay: Induction of serum calcium levels in CCL4-induced C57BL/6J mouse liver damage model at 20 ug/kg, po administered 5 times a week via gavage measured at 72 hrs post final CCl4 injection; assay type: organism-based; details: in vivo, 0.02 mg/kg; outline: as §2
[20] = organism: Homo sapiens; assay: Inhibition of TGFbeta1-mediated collagen-1 activation in human LX2 cells at 100 nM after 24 hrs in presence of VDR siRNA by Western blot analysis; assay type: functional, cell-based
Outline: (§4)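 LX-2 cells transfected with VDR-directed or scrambled siRNA (50 nM, Lipofectamine 2000), cultured 24 h, then treated 24 h with 100 nM compound, TGFβ1 (1 ng/mL), or both. VDR, α-SMA and collagen I measured by western blot (10% SDS-PAGE, PVDF).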

[21] = organism: Homo sapiens; assay: Inhibition of TGFbeta1-mediated alphaSMA expression in human LX2 cells at 100 nM after 24 hrs in presence of VDR siRNA by Western blot analysis; assay type: functional, cell-based; outline: as §4
[22] = target: T1, Vitamin D3 receptor (Homo sapiens); assay: Agonist activity at VDR in human LX2 cells assessed as upregulation of TGFbeta1-induced CYP24A1 mRNA expression after 24 hrs by Q-PCR method; assay type: cell-based
[23] = system: Mus musculus; assay: Effect on Trpv6 mRNA expression in CCL4-induced C57BL/6J mouse liver damage model at 20 ug/kg, po via gavage measured on day 3 and 7 by Q-PCR analysis; assay type: ADME, organism-based; details: in vivo, 0.02 mg/kg

- Activity [7]: 27%
- collagen-1 synthesis inhibition relative to 1,25(OH)2D3 (%) [8]: 71%
Compound: CCn1c(C(=O)NCC2CC2)ccc1C(CC)(CC)c1ccc(OCC(O)CO)c(C)c1 (stereo unspecified)

- Activity [7]: 32%
- collagen-1 synthesis inhibition relative to 1,25(OH)2D3 (%) [8]: 112%
Compound: CCn1cc(C(CC)(CC)c2ccc(OCCCC(=O)O)c(C)c2)cc1C(=O)NCC(C)(C)O

- Activity [7]: 20%
- collagen-1 synthesis inhibition relative to 1,25(OH)2D3 (%) [8]: 73%
Compound: CCn1cc(C(CC)(CC)c2ccc(OC(=O)[C@H](C)N)c(C)c2)cc1C(=O)NCC(C)(C)O

- Activity [7]: 93%
- collagen-1 synthesis inhibition relative to 1,25(OH)2D3 (%) [8]: 95%
Compound: C=C1/C(=C\C=C2/CCC[C@]3(C)[C@@H]([C@H](C)/C=C/[C@@H](O)C4CC4)CC[C@@H]23)C[C@@H](O)C[C@@H]1O
- Activity [1]: Active
- Activity [2]: Active
- Activity [3]: Active
- Activity [4]: Active

- Activity [7]: 16%
- collagen-1 synthesis inhibition relative to 1,25(OH)2D3 (%) [8]: 51%
Compound: CCCCCNC(=O)c1cc(C(CC)(CC)c2ccc(OCC(O)CO)c(C)c2)cn1CC (stereo unspecified)

- Activity [7]: 37%
- collagen-1 synthesis inhibition relative to 1,25(OH)2D3 (%) [8]: 135%
Compound: CCn1c(C(=O)NCC(F)(F)F)ccc1C(CC)(CC)c1ccc(OCC(O)CO)c(C)c1 (stereo unspecified)

- Activity [7]: 30%
- collagen-1 synthesis inhibition relative to 1,25(OH)2D3 (%) [8]: 90%
Compound: CCn1cc(C(CC)(CC)c2ccc(OCCCCC(=O)O)c(C)c2)cc1C(=O)NCC(C)(C)O

- Activity [9]: Dose-dependent effect
- inhibition [11]: Active
- inhibition [12]: Active
- Activity [7]: 39%
- collagen-1 synthesis inhibition relative to 1,25(OH)2D3 (%) [8]: 133%
Compound: CCn1cc(C(CC)(CC)c2ccc(OCC(O)CO)c(C)c2)cc1C(=O)NCC(F)(F)F (stereo unspecified)

Continued, compound first:

Compound: C=C1/C(=C\C=C2/CCC[C@]3(C)[C@@H]([C@H](C)CCCC(C)(C)O)CC[C@@H]23)C[C@@H](O)C[C@@H]1O [CALCITRIOL]
- Activity [1]: Active
- Activity [2]: Active
- Activity [3]: Active
- Activity [4]: Active
- bioavailability [5]: 30.8%
- half-life [6]: 7.55 h

Compound: CCn1cc(C(CC)(CC)c2ccc(OC(=O)CCC(=O)O)c(C)c2)cc1C(=O)NCC(C)(C)O
- Activity [7]: 30%
- collagen-1 synthesis inhibition relative to 1,25(OH)2D3 (%) [8]: 80%

Compound: CCn1c(C(=O)NCC(C)(C)C)ccc1C(CC)(CC)c1ccc(OCC(O)CO)c(C)c1 (stereo unspecified)
- Activity [9]: Dose-dependent effect
- inhibition [10]: inactive
- Activity [7]: 45%

Compound: CCn1c(C(=O)NCC(C)(C)O)ccc1C(CC)(CC)c1ccc(OCC(O)CO)c(C)c1 (stereo unspecified)
- Activity [9]: Dose-dependent effect
- inhibition [10]: inactive
- Activity [7]: 43%
- collagen-1 synthesis inhibition relative to 1,25(OH)2D3 (%) [8]: 150%

Compound: CCn1cc(C(CC)(CC)c2ccc(OC(=O)CCN)c(C)c2)cc1C(=O)NCC(C)(C)O
- Activity [7]: 22%
- collagen-1 synthesis inhibition relative to 1,25(OH)2D3 (%) [8]: 66%

Compound: CCCCCNC(=O)c1ccc(C(CC)(CC)c2ccc(OCC(O)CO)c(C)c2)n1CC (stereo unspecified)
- Activity [7]: 21%
- collagen-1 synthesis inhibition relative to 1,25(OH)2D3 (%) [8]: 70%

Compound: CCn1cc(C(CC)(CC)c2ccc(OCC(O)CO)c(C)c2)cc1C(=O)NCC(C)(C)O (stereo unspecified)
- Activity [9]: Dose-dependent effect
- inhibition [11]: Active
- inhibition [12]: Active
- inhibition [10]: Active
- Activity [13]: Active
- Activity [14]: Active
- Activity [15]: Active
- Activity [16]: Active
- Activity [17]: Active
- Activity [1]: Active
- Activity [18]: Active
- Activity [2]: Active
- Activity [3]: Active
- Activity [4]: Active
- Activity [19]: Non-Toxic
- bioavailability [5]: 29.3%
- half-life [6]: 6.57 h
- inhibition [20]: inactive
- inhibition [21]: inactive
- Activity [22]: Active
- Activity [23]: Non-Toxic
- Activity [7]: 62%

Compound: CCn1cc(C(CC)(CC)c2ccc(OCC(O)CO)c(C)c2)cc1C(=O)NCC(C)(C)C (stereo unspecified)
- Activity [7]: 31%
- collagen-1 synthesis inhibition relative to 1,25(OH)2D3 (%) [8]: 119%
